Experimental data gathered from unrelated publications.
Lines come from different studies, so protocols differ.
Cell line: MDA-MB-435
Observed: cell growth or viability

SMILES | test | setting | quantity | value
COc1ccc(C(=O)/C=C/c2cccc3ccccc23)cc1S(N)(=O)=O | SRB | 10 µM | inhibition | 95%
CCOC(=O)c1[nH]c(Br)c(-c2ccc(OC)cc2)c1Br | SRB |  | IC50 | 843 nM
COc1ccc(C(=O)/C=C/c2cccc(Br)c2)cc1S(N)(=O)=O | SRB | 10 µM | inhibition | 106%
CCOC(=O)c1[nH]c(Br)c(-c2ccc(OC(F)(F)F)cc2)c1Br | SRB |  | IC50 | 1700 nM
CC(C)C[C@H](NC(=O)[C@H](Cc1ccccc1)NC(=O)c1cnccn1)B(O)O | ATP luminescence |  | IC50 | 8 nM
CCOC(=O)c1[nH]c(Br)c(-c2ccc3c(c2)OCO3)c1Br | SRB |  | IC50 | 1800 nM
O=C1CCC2(Oc3cccc4cccc(c34)O2)c2c(O)ccc(O)c21 | resazurin | 72 h | IC50 | > 25000 nM
COc1cccc(Oc2ccccc2NC(=O)CNC(=O)c2cccc3ccccc23)c1 | SRB | 48 h | GI50 | 70.8 nM
COc1ccc(C(=O)/C=C/c2c(F)cccc2Cl)cc1S(N)(=O)=O | SRB | 10 µM | inhibition | 93%
CCOC(=O)c1[nH]c(Br)c(-c2cccc(OC)c2)c1Br | SRB |  | IC50 | 633 nM
O=C1NC(=NCc2cccs2)S/C1=C\c1ccc2ncccc2c1 |  |  | IC50 | 6600 nM
COc1ccc(N(C)c2nc(C)nc3c2C[C@@H](C)C3)cc1 (racemic) | SRB |  | IC50 | 17 nM
COc1ccc(C(=O)/C=C/c2cccnc2)cc1S(N)(=O)=O | SRB | 10 µM | inhibition | 26%
COc1ccc(-c2ccc(-c3ccc(C(=N)N)nc3)s2)cc1Cl | SRB |  | GI50 | 1730 nM
